CSN inh: inhibitors of CSN-mediated cullin deneddylation, primary screen, biochemical, fluorescence polarization, uHTS. COP9 signalosome complex subunit 5 (Homo sapiens), Q92905. inhibition, % at 12.5 µM. Purified CSN, SCF-Nedd8-OG deneddylation. 360,000 compounds, 0.38% hits;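 active = pattern-corrected inhibition above about 35%, with an unprinted fluorescence ratio check between 0.5 and 1.5, limit read from the data, passing the limit was not always enough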;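 also: 0% = enzyme with substrate and 100% = substrate without enzyme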
Target sequence (Q92905 whole entry, looked up, one chain of several): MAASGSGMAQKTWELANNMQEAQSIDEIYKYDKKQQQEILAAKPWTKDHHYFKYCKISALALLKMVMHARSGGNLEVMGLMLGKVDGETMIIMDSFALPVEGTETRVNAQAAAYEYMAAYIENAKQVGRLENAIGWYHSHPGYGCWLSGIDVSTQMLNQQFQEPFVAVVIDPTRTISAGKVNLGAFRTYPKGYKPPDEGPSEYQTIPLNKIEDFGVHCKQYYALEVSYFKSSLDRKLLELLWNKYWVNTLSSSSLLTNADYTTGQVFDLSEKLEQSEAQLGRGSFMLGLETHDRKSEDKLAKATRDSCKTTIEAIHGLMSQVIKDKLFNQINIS
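assay system = purified human Csn5 enzyme expressed in HEK293T cells | amount = 0.24 nM enzyme | buffer or medium = Tris/NaCl/DTT buffer, pH 7.5 | reagent = 10 nM SCFSkp2-Nedd8OG | compound = one concentration, 12.5 µM, 0.25% DMSO | times = 90 min reaction at room temperature | signal = FP | read-out basis = % inhibition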
HNF4A DNA FP: change in binding of human HNF4A to DNA, primary screen, biochemical, fluorescence polarization, FITC-DNA; Hepatocyte nuclear factor 4-alpha (Homo sapiens), P41235; 1 h; activity change, % at 10 µM; 360,000 compounds, 0.3% hits; in the data active = activity change above about 30%, passing the limit was not always enough
TPT1 inh: Candida albicans TPT1 enzyme inhibitors, primary screen, biochemical, fluorescence polarization; inhibition, % at 5 µM; AID 1962, 2009; 300,000 compounds, 0.81% hits; tRNA 2'-phosphotransferase TPT1 (Candida albicans SC5314); recombinant caTPT1, FP RNA substrate dephosphorylation;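 active = inhibition above the mean of all tested compounds plus 3 SD, set per screening campaign, cut at about 24% in these data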;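 also: plate controls were DMSO alone for no effect and ferristatin control at 100 nM for full effect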
Rpn11 block: Rpn11 (PSMD14) deubiquitinase inhibitors, primary screen, biochemical, fluorescence polarization, uHTS; 360,000 compounds, 0.59% hits; human 26S proteasome, Ub4-pepOG fluorescence polarization; 20S core pre-blocked with epoxomicin; calls only at 20 µM;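 active = inhibition at 20 µM, scaled to each plate's controls, above about 33%, limit read from the data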
caTPT1 confirm: Candida albicans TPT1 inhibitors, confirmation, biochemical, fluorescence polarization, triplicate | shares compounds with TPT1 inh | recombinant caTPT1, RNase T1 coupled | inhibition, % at 5 µM | 2,400 compounds, 74% hits;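 active = inhibition above the primary screen limit, the mean inhibition of all tested compounds plus 3 SD, cut at about 25% in these data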
RNase T1 inh: RNase T1 inhibitors, counter-screen for TPT1 inhibitor project, biochemical, fluorescence polarization | AID 2153, 2009 | shares compounds with TPT1 inh | 2,400 compounds, 83% hits | inhibition, % at 5 µM | RNase T1 cleavage, 1536-well;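 active = inhibition above the solvent-only control well mean plus 3 SD, limit set per screening run, cut at about 23% in these data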;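 also: plate controls were DMSO wells with enzyme for no effect and wells without RNase T1 for full effect; inhibitors block cleavage so intact labeled substrate keeps polarization high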
Target sequence (P00651 whole entry, looked up): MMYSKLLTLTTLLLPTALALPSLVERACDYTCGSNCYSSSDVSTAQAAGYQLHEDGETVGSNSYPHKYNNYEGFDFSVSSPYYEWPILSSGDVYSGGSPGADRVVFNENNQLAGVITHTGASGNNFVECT
Starred values were filed as active, the others as inactive; i = inactive; x = not tested or not shown. Only some compounds are listed: those with a hit (about 1.5% of all), similar ones and a draw of the others.

SMILES | CSN inh | HNF4A DNA FP | TPT1 inh | Rpn11 block | caTPT1 confirm | RNase T1 inh
OCC[n+]1ccc(/C=C/c2c[nH]c3ccccc23)cc1 | 85 | 103 | 57* | x | 59* | 65*
N#C/C(=C\c1ccc(Sc2ccc(Cl)cc2)o1)c1nc2ccccc2[nH]1 | 4 | 14 | 52* | i | 51* | 66*
COc1cc(N2CCCC2)c(OC)cc1/C=C(/C#N)c1cccc(F)c1 | 54* | 89 | 143* | x | 145* | 140*
O=C(NN=Cc1c(O)ccc2ccccc12)c1ccncc1 | 106 | 143 | x | x | x | x
CNc1ccc(Br)cc(C(=O)/C=C/c2ccc(Cl)cc2Cl)c1=O | 30 | 9 | 69* | i | 58* | 72*
O=c1cc2oc3cc(O)c(O)cc3c(-c3ccccc3O)c-2cc1O | 28 | -29 | x | i | x | x
CC(=Nc1ccc(C)cc1)c1sc2ccccc2c1O | 6 | 14 | 74* | i | 75* | 87*
COC(=O)C(C)n1nnc2sc(-c3ccccc3)cc2c1=O (centres undefined) | 0 | 2 | 26* | i | 27* | 33*
CC(C)OCCCn1c(-c2ccco2)nc2nc3ccccc3nc21 | 26 | 16 | 26* | i | 13 | 24*
O=C(NCc1ccccc1)C(c1ccccc1)n1c(=O)c(-c2ccco2)nc2ccccc21 (centres undefined) | 10 | 27 | x | x | x | x
COc1ccc(/C=C/c2cc[n+](C(=O)Cc3ccccc3)cc2)cc1 | 6 | 4 | 26* | i | 7 | 8
COc1ccc(C(=O)NC(NC(=O)c2ccc(OC)c(OC)c2)c2ccccc2F)cc1OC | 2 | 45* | -2 | i | x | x
C=CCc1cccc(/C=N/NC(=O)c2ccc3nc[nH]c3c2)c1O | -1 | -2 | 0 | i | x | x
CCN1C(=O)c2cccc3c(NC(=O)c4ccc5c(c4)OCCO5)ccc1c23 | 20 | 60* | 47* | x | 65* | 72*
O=[N+]([O-])c1c(O)c(Cl)cc(Cl)c1Cl (tested in a mixture with another compound) | -1 | -2 | x | i | x | x
COc1cccc(CNC(=O)CN(C)S(=O)(=O)c2ccc(Br)s2)c1 | 9 | 0 | -2 | i | x | x
O=C(O)C(=O)/C(=C\c1ccc(Cl)cc1)c1ccc2ccccc2n1 | 12 | 13 | 41* | i | 35* | 49*
O=C(NCCc1ccccc1O)c1cc2c(cc1[N+](=O)[O-])OCO2 | 65 | 3 | x | i | x | x
COc1ccc([C@H]2CC(=O)C=C(c3ccc(CNC(=O)OC(C)(C)C)cc3)C2)cc1 | -2 | -1 | x | i | x | x
CC(C(=O)N(C)C1CCS(=O)(=O)C1)N1C(=O)/C(=C/c2ccco2)SC1=S (centres undefined) | 8 | 8 | -33 | i | x | x
CCc1ccccc1-n1ncc(C(=O)Nc2ccc(OC)cc2)c1C | 3 | -6 | x | i | x | x
C=CCn1cc(/C=C/c2cc[n+](C)cc2)c2ccccc21 | -47 | 86 | 46* | x | 55* | 59*
COc1ccccc1COC(=O)N/C=C/c1ccco1 | -2 | 17 | 42* | i | 20 | 25*
O=C(NN1C(=O)/C(=C/c2ccc(O)cc2)SC1=S)c1ccccc1O | 101 | 106* | 55* | x | 65* | 72*
CCOc1cccc2c1OC(c1cc(OC)c(OC)c(OC)c1)N1N=C(c3ccc(C)o3)CC21 (centres undefined) | 22 | 129 | 115* | x | 10 | 15
SMILES | CSN inh | HNF4A DNA FP | TPT1 inh | Rpn11 block | caTPT1 confirm | RNase T1 inh
COc1cc(/C=C(\C#N)c2nc3ccc(C)cc3[nH]2)c([N+](=O)[O-])cc1OC | 3 | 0 | 9 | i | x | x
Cc1nnc(N2CCOCC2)c2nn(-c3cccc(Cl)c3)c(C)c12 | 11 | 21 | 28* | x | 69* | 76*
CCOC(=O)Cc1csc(NC(=O)c2ccc(C)cc2)n1 | 3 | -5 | -1 | i | x | x
CCOC(=O)c1c(-c2ccccc2)csc1/N=C/C1C(=O)CCCC1=O | -1 | 3 | 114* | i | 21 | 33*
Cc1cccc[n+]1CC(=O)/C=C1\N(C)c2ccccc2C1(C)C | 4 | 16 | 0 | i | x | x
N#Cc1ccsc1NC(=O)c1cccc(-n2cnnn2)c1 | 38* | 42* | 48* | x | 51* | 64*
Cc1cc(C)c(NC(=O)Cn2nnc(C(=O)NCCc3ccccc3)c2N)c(C)c1 | 8 | -1 | -4 | i | x | x
N#CC1(C#N)C2=C(CCCC2)NC(c2ccccc2)C1(C#N)C#N (centres undefined) | x | x | 30* | x | 25* | 34*
COCCNC(=O)CN(C(=O)CCC(=O)Nc1ccccn1)c1cc(C)ccc1C | -3 | -1 | -2 | i | x | x
Cc1ccc(S(=O)(=O)N2CCN(C(=O)CCC(=O)Nc3ccc(F)cc3F)CC2)cc1 | -1 | -2 | x | i | x | x
CNc1ccc(Br)cc(C(=O)/C=C/c2cccc(OC)c2)c1=O | 21 | -4 | 42* | i | 61* | 74*
COc1cc(C)c(NC(=O)c2cccc(S(=O)(=O)N3CCCC3)c2)cc1OC | -4 | 0 | x | i | x | x
O=c1cc(O)c2sc(Nc3ccc(F)cc3)nc2[nH]1 | 3 | 5 | 35* | i | 20 | 29*
CCOc1ccc(CN2C(=O)c3ccccc3C2=O)cc1C(=O)N1CCC(C(N)=O)CC1 | -1 | -7 | 1 | i | x | x
COC(=O)c1ccc2nc(-c3cccc(Cl)c3)c(Cc3ccccc3OC)n2c1 | 6 | 10 | x | i | x | x
O=C(CCCN1C(=O)/C(=C/c2ccccc2Cl)SC1=S)NNC(=O)c1ccncc1 | -1 | 1 | -2 | i | x | x
CS(=O)(=O)C1=NSC2=NC(=O)/C(=C\c3ccc(OC(=O)c4ccco4)cc3)C(=N)N21 | x | x | 4 | x | x | x
CCN(CC(=O)NCc1ccc(Cl)cc1)C(=O)COc1ccc(C)cc1C | 6 | -1 | 0 | i | x | x
CCS(=O)(=O)Nc1cccc(-c2cn3c(n2)SCC3)c1 | 6 | -4 | 0 | i | x | x
Oc1sc(C=Nc2ccccc2)c2ccccc12 | 28 | 24 | 119* | x | 105* | 104*
CN1CCN(c2ccc(CNC[C@H]3O[C@@H](n4cnc5c(=O)[nH]c(N)nc54)[C@H](O)[C@@H]3O)c(F)c2)CC1 | 5 | 0 | x | i | x | x
O=c1c2ccccc2nc(SCc2cc(F)cc3c2OCOC3)n1Cc1ccco1 | 5 | 1 | -4 | i | x | x

Screening data (PubChem BioAssay)
